Measured values published in ChEMBL document CHEMBL5724801, “EUbOPEN Chemogenomics Library - Multiplex” (2024).
“And” between values parts separate entries of the source, which are not always exact repeats. Equal entries are not always repeated.

Test system: U2OS
Test: Multiplex assay against U2OS
Format: toxicity, cell-based
Conditions: human
How it was run: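 Cells were classed with CellPathfinder machine-learning gating, first as Hoechst high-intensity objects or normal cells, then (normal cells) as healthy, pyknosed or fragmented nuclei, and finally (pyknosed cells) as mitotic or apoptotic. Staining of live cells at seeding used Hoechst33342, BioTracker Green Microtubule Cytoskeleton Dye, MitoTracker Red and Annexin V Alexa Fluor 680, with imaging on a CQ1 microscope at 37°C and 5% CO2 after compound addition. Tubulin, mitochondrial-mass and membrane-permeability phenotypes are per cents of healthy-nucleus cells.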

[1] = 12 h, 1 µM, compound concentration 1 uM
[2] = 12 h, 10 µM, compound concentration 10 uM
[3] = 24 h, 1 µM, compound concentration 1 uM
[4] = 24 h, 10 µM, compound concentration 10 uM
[5] = 48 h, 1 µM, compound concentration 1 uM
[6] = 48 h, 10 µM, compound concentration 10 uM

Structure (SMILES): COCCNc1cc(NC(=O)N2CCCc3cc(CN4CCN(C)CC4=O)c(C=O)nc32)ncc1C#N [FGF401]
- Population Apoptotic (%) [1]: 50% and 42.86%
- Population Fragmented Nuclei (%) [1]: 2.96% and 1.3%
- Population Healthy Nuclei (%) [1]: 87.87% and 85.06%
- Population Hoechst High Intensity Objects (%) [1]: 0%
- Population Membrane Permeable-Phenotype (%) [1]: 2.15% and 0%
- Population Mitochondria Different-Phenotype (%) [1]: 0% and 2.29%
- Population Mitotic Cells (%) [1]: 50% and 57.14%
- Population Normal (%) [1]: 100%
- Population Pyknosed Nuclei (%) [1]: 9.16% and 13.64%
- Population Tubulin-Different-Phenotype (%) [1]: 2.15% and 0.76%
- Total Cell Count [1]: 371 and 154
- Population Apoptotic (%) [2]: 37.5% and 26.32%
- Population Fragmented Nuclei (%) [2]: 0.72% and 5.88%
- Population Healthy Nuclei (%) [2]: 91.65% and 82.94%
- Population Hoechst High Intensity Objects (%) [2]: 0.24% and 0%
- Population Membrane Permeable-Phenotype (%) [2]: 1.3% and 4.26%
- Population Mitochondria Different-Phenotype (%) [2]: 0% and 3.55%
- Population Mitotic Cells (%) [2]: 62.5% and 73.68%
- Population Normal (%) [2]: 99.76% and 100%
- Population Pyknosed Nuclei (%) [2]: 7.64% and 11.18%
- Population Tubulin-Different-Phenotype (%) [2]: 0.52% and 0%
- Total Cell Count [2]: 420 and 170
- Population Apoptotic (%) [3]: 48.94% and 42.31%
- Population Fragmented Nuclei (%) [3]: 1.93% and 2.97%
- Population Healthy Nuclei (%) [3]: 88.97% and 84.16%
- Population Hoechst High Intensity Objects (%) [3]: 0.19% and 0%
- Population Membrane Permeable-Phenotype (%) [3]: 0.87% and 1.18%
- Population Mitochondria Different-Phenotype (%) [3]: 0.87% and 4.71%
- Population Mitotic Cells (%) [3]: 51.06% and 57.69%
- Population Normal (%) [3]: 99.81% and 100%
- Population Pyknosed Nuclei (%) [3]: 9.09% and 12.87%
- Population Tubulin-Different-Phenotype (%) [3]: 0.87% and 0%
- Total Cell Count [3]: 518 and 202
- Population Apoptotic (%) [4]: 43.18% and 34.29%
- Population Fragmented Nuclei (%) [4]: 1.85% and 3.54%
- Population Healthy Nuclei (%) [4]: 90.04% and 80.97%
- Population Hoechst High Intensity Objects (%) [4]: 0%
- Population Membrane Permeable-Phenotype (%) [4]: 1.23% and 2.19%
- Population Mitochondria Different-Phenotype (%) [4]: 0% and 3.28%
- Population Mitotic Cells (%) [4]: 56.82% and 65.71%
- Population Normal (%) [4]: 100%
- Population Pyknosed Nuclei (%) [4]: 8.12% and 15.49%
- Population Tubulin-Different-Phenotype (%) [4]: 0.61% and 1.09%
- Total Cell Count [4]: 542 and 226
- Population Apoptotic (%) [5]: 45.12% and 50%
- Population Fragmented Nuclei (%) [5]: 4.25% and 1.54%
- Population Healthy Nuclei (%) [5]: 87.05% and 87.38%
- Population Hoechst High Intensity Objects (%) [5]: 0%
- Population Membrane Permeable-Phenotype (%) [5]: 0.73% and 3.17%
- Population Mitochondria Different-Phenotype (%) [5]: 0.49% and 4.23%
- Population Mitotic Cells (%) [5]: 54.88% and 50%
- Population Normal (%) [5]: 100%
- Population Pyknosed Nuclei (%) [5]: 8.7% and 11.08%
- Population Tubulin-Different-Phenotype (%) [5]: 0.73% and 0.7%
- Total Cell Count [5]: 942 and 325
- Population Apoptotic (%) [6]: 39.42% and 53.49%
- Population Fragmented Nuclei (%) [6]: 2% and 2.76%
- Population Healthy Nuclei (%) [6]: 87.6% and 86.43%
- Population Hoechst High Intensity Objects (%) [6]: 0% and 0.25%
- Population Membrane Permeable-Phenotype (%) [6]: 1.14% and 2.62%
- Population Mitochondria Different-Phenotype (%) [6]: 0.11% and 1.45%
- Population Mitotic Cells (%) [6]: 60.58% and 46.51%
- Population Normal (%) [6]: 100% and 99.75%
- Population Pyknosed Nuclei (%) [6]: 10.4% and 10.8%
- Population Tubulin-Different-Phenotype (%) [6]: 0.91% and 1.16%
- Total Cell Count [6]: 1000 and 399
